The source of these data is ChEMBL document CHEMBL1147349, “Bisamides from Aglaia species: structure analysis and potential to reverse drug resistance with cultured cells” (1993).

Format in all cases: functional
For one experiment, the system named is KB. In words: Cytotoxicity against human KB cells. To be noted: read-out: ED50 (the source's name). An outline of the steps:
(§1)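 Human cancer cell lines were cultured with the test compounds at concentrations up to 20 µg/ml. The read-out was cell survival, expressed as ED50.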

A short description of experiment [1]: Cytotoxicity against vinblastine-resistant human KBV1 cells. To be noted: KB-V1, read-out: ED50 (the source's name). Summed up:
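KB-V1 cells are routinely maintained in vinblastine (1 µg/ml) to keep the drug-resistant phenotype. For this test they were cultured with the test compounds without vinblastine, at concentrations up to 20 µg/ml. The read-out was cell survival, expressed as ED50.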

Experiment [2] is described as follows: Cytotoxicity against human BCA1 cells. To be noted: read-out: ED50 (the source's name). Summed up:
as §1

A further experiment relates to HT-1080. Nature of the experiment: Cytotoxicity against human HT1080 cells. To be noted: read-out: ED50 (the source's name). An outline of the steps: as §1
The nature of experiment [3]: Cytotoxicity against human LUC1 cells. To be noted: read-out: ED50 (the source's name). Summed up: as §1
For a further experiment, the system named is SK-MEL-2. In words: Cytotoxicity against human SK-MEL-2 cells. To be noted: read-out: ED50 (the source's name). Summed up: as §1
Experiment [4] can be described thus: Cytotoxicity against human Col1 cells. To be noted: read-out: ED50 (the source's name). Summed up:
as §1

Experiment [5] can be described thus: Cytotoxicity against vinblastine-resistant human KBV1 cells by dose-response study in presence of 1 ug/ml vinblastine. To be noted: KB-V1, read-out: ED50 (the source's name). An outline of the steps:
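The resistant KB-V1 line, normally kept in vinblastine (1 µg/ml), was exposed to the test compounds up to 20 µg/ml. Vinblastine at 1 µg/ml was present in the culture medium during treatment. The read-out was cell survival, expressed as ED50.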

The next experiment concerns A-431. In words: Cytotoxicity against human A431 cells. To be noted: read-out: ED50 (the source's name). Summed up:
as §1

The test system of another experiment is LNCaP. Nature of the experiment: Cytotoxicity against human LNCAP cells. To be noted: read-out: ED50 (the source's name). Summed up:
as §1

For another experiment, the system named is ZR-75-1. In words: Cytotoxicity against human ZR-75-1 cells. To be noted: read-out: ED50 (the source's name). An outline of the steps:
as §1

The structures appear in SMILES notation. ≈ marks a conversion by molar mass, not a printed value.

As to `CC[C@]1(O)C[C@@H]2CN(CCc3c([nH]c4ccccc34)[C@@](C(=O)OC)(c3cc4c(cc3OC)N(C)[C@H]3[C@@](O)(C(=O)OC)[C@H](OC(C)=O)[C@]5(CC)C=CCN6CC[C@]43[C@@H]65)C2)C1` [VINBLASTINE], the results for the EC50 (in the experiment on KB; in [1]) were 0.002 µg/mL (≈ 0.00247 µM) and 2.6 µg/mL (≈ 3.21 µM), respectively.
Turning to `CC(C)C(=O)N[C@H]1CCCN1C(=O)/C=C/c1ccccc1` [PIRIFERINE], the EC50 (in experiment [2]; in the experiment on HT-1080; in experiment [3]; in the experiment on SK-MEL-2; in experiment [4]; in the experiment on KB) was greater than 20 µg/mL in each case. Also, the EC50 in [1] is 10 µg/mL (≈ 34.9 µM); in [5] it was 8.5 µg/mL; in the experiment with A-431 it was greater than 20 µg/mL; in the experiment with LNCaP, greater than 20 µg/mL; with ZR-75-1, greater than 20 µg/mL.
As for `CC[C@H](C)C(=O)N[C@@H]1CCCN1C(=O)/C=C/c1ccccc1`, the EC50 (in experiment [2]; in the experiment with HT-1080; in experiment [3]; in the experiment on SK-MEL-2; in [4]; with KB) was greater than 20 µg/mL each time. In addition, the EC50 in experiment [1] is greater than 20 µg/mL; in [5] it was 4.2 µg/mL; in the experiment on A-431, greater than 20 µg/mL; in the experiment with LNCaP it was greater than 20 µg/mL; in the experiment with ZR-75-1 it was greater than 20 µg/mL.
In the case of `O=C(/C=C/c1ccccc1)NCCCCNC(=O)c1ccccc1` [PYRAMIDATINE], the EC50 (in experiment [2]; with HT-1080; in [3]; in the experiment with SK-MEL-2; in experiment [4]; in the experiment on KB) was greater than 20 µg/mL throughout. For the same compound, the EC50 (in experiment [1]; in [5]; in the experiment with A-431; in the experiment with LNCaP; in the experiment on ZR-75-1) was greater than 20 µg/mL throughout.
Turning to `CC[C@H](C)C(=O)N[C@H]1CCCN1C(=O)/C=C/c1ccccc1` [ODORINE], the EC50 (in [2]; in the experiment on HT-1080; in experiment [3]; in the experiment on SK-MEL-2; in [4]; in the experiment on KB) was greater than 20 µg/mL in each case. Moreover, the EC50 in experiment [1] is greater than 20 µg/mL; in experiment [5] it was 6.4 µg/mL; in the experiment on A-431 it was greater than 20 µg/mL; in the experiment with LNCaP, greater than 20 µg/mL; in the experiment on ZR-75-1, greater than 20 µg/mL.
